Laboratory results as given in ChEMBL document CHEMBL3632468, “Discovery and optimisation studies of antimalarial phenotypic hits” (Eur J Med Chem, 2015).
Values after ≈ are worked out from the molar mass of the structure shown.

Assays:
[1] = test system: Liver microsome; test: Drug metabolism in human liver microsomes at 1 uM by LC/MS method; assay type: ADME
[2] = Drug metabolism in mouse liver microsomes at 1 uM by LC/MS method; assay type: ADME
[3] = Solubility in phosphate buffer at pH 6.5 by nephelometry; assay type: physicochemical
[4] = test system: Liver; test: Intrinsic clearance in mouse liver microsomes assessed as compound metabolized at 1 uM pre-incubated at 37 degC before addition of NADPH-generating system by LC/MS method; assay type: ADME
[5] = test system: Liver microsome; test: Intrinsic clearance in human liver microsomes assessed as compound metabolized at 1 uM pre-incubated at 37 degC before addition of NADPH-generating system by LC/MS method; assay type: ADME
[6] = test system: Plasmodium berghei; test: Antimalarial activity against Plasmodium berghei ANKA expressing GFP infected in NMRI mouse assessed as increase in mouse survival at 50 mg/kg, ip qd administered as single dose on day 0 to 4 of exposure measured on day 5 post exposure by FACS method (reference value: 7 days); assay type: functional
Outline: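 P. berghei ANKA GFP infection in mice, dosed intraperitoneally at 50 mg/kg/day × 4. An untreated control group and a chloroquine 10 mg/kg ip reference group were included. Read-outs were % reduction in parasitaemia and mean survival in days.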

[7] = test system: Plasmodium berghei; test: Antimalarial activity against Plasmodium berghei ANKA expressing GFP infected in NMRI mouse assessed as inhibition of parasitemia at 50 mg/kg, ip qd administered as single dose on day 0 to 4 of exposure measured on day 5 post exposure by FACS method relative to control; assay type: functional
Outline: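 P. berghei ANKA GFP infection in mice; dosed intraperitoneally at 50 mg/kg/day × 4, with chloroquine 10 mg/kg ip as reference and untreated controls. Read-out was % reduction in parasitaemia relative to controls, with survival in days also recorded.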

With Cc1cc(/C=C2\S/C(=N\c3ccccc3)N(C3CCCCC3)C2=O)c(C)n1-c1ccc(F)cc1 the Drug metabolism [1] was “metabolite_notdetected”, the Drug metabolism [2] was “metabolite_notdetected” and the solubility kinetic [3] was 0.8 µg/mL (≈ 1.69 µM). The CLH [4] was 55 µL/min/mg, the CLH [5] was 360 µL/min/mg and the Survival [6] was 6 days. The inhibition in vivo at 50 mg/kg [7] was 12%.
